ChEMBL document CHEMBL1221168, “Activity-based probes that target diverse cysteine protease families” (Nat Chem Biol, 2005)
Activity calls are given as the source filed them. The rule behind the calls is not given here. Square brackets hold non-standard residues; d marks the D form. Peptide text beside a SMILES is read from it. * marks the point of attachment. ξ: configuration not given here. AspCH2OBz(2,6-Me2) = Cc1cccc(C)c1C(=O)OCC(=O)[C@H](CC(=O)O)N*; Biotin = O=C1N[C@H]2[C@H](CS[C@H]2CCCCC(=O)*)N1; Tyr(3-I) = N[C@@H](Cc1ccc(O)c(I)c1)C(=O)O; X1 = O=C1N[C@@H]2CSC(CCCCC(=O)*)[C@@H]2N1; ξD = NC(CC(=O)O)C(=O)O; Ahx = NCCCCCC(=O)O; CH2F = FC*

Key:
Legumain (Mus musculus) = biological target: T1, Legumain (Mus musculus) (UniProt O89017); experiment: Binding affinity to legumain in mouse spleen lysates assessed as protein labeling at 10 uM after 30 mins by SDS-PAGE based affinity blotting; type: tissue-based; details: tested as the 125I-labelled form
T1 sequence (whole entry): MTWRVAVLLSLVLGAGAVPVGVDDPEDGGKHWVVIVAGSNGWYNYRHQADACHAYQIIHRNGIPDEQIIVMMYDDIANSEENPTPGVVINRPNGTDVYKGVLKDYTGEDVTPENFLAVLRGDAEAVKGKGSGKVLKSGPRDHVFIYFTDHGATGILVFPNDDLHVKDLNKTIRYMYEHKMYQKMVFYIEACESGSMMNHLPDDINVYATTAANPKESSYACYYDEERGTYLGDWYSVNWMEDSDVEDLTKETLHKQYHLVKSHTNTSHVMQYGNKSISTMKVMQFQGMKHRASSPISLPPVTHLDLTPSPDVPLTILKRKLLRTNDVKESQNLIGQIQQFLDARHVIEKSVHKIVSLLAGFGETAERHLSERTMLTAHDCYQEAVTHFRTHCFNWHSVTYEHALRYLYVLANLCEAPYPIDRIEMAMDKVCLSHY

Legumain (Homo sapiens) [1] = biological target: T2, Legumain (Homo sapiens) (UniProt Q99538); experiment: Binding affinity to legumain in human Jurkat T cells assessed as protein labeling at 10 uM after 30 mins by SDS-PAGE based affinity blotting; type: cell-based; details: tested as the 125I-labelled form
T2 sequence (whole entry): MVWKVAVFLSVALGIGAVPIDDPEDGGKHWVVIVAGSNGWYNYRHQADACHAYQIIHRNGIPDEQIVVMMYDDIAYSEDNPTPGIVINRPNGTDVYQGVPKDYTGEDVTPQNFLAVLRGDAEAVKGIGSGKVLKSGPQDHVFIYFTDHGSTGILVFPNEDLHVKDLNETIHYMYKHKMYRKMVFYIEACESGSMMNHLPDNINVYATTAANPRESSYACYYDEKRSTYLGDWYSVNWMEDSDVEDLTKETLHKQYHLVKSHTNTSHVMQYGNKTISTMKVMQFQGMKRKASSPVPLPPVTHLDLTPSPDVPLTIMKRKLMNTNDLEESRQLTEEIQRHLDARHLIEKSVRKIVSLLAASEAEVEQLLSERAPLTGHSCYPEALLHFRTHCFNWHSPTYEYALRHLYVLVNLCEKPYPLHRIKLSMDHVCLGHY
In short: (§1)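 B cell lines (2.2.93, 8.1.6, Raji) and Jurkat T cell pellets were lysed in 50 mM citrate phosphate, 1% CHAPS, 0.5% Triton, 5 mM DTT for 10 min on ice, then spun at 14,000g for 15 min at 4 °C. Lysates were set to 1 mg/ml in citrate phosphate pH 5.8, 0.1% CHAPS, 5 mM DTT and labeled for 30 min at 37 °C. Read-out was SDS-PAGE and biotin affinity blot.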

Legumain (Homo sapiens) [2] = biological target: T2, Legumain (Homo sapiens); experiment: Binding affinity to human purified legumain assessed as protein labeling; details: tested as the 125I-labelled form
Legumain (Homo sapiens) [3] = biological target: T2, Legumain (Homo sapiens); experiment: Binding affinity to legumain in human 8.1.6 cells assessed as protein labeling at 10 uM after 30 mins by SDS-PAGE based affinity blotting; type: cell-based; details: tested as the 125I-labelled form; in short: as §1
Caspase-6 (Homo sapiens) = biological target: T3, Caspase-6 (Homo sapiens) (UniProt P55212); experiment: Binding affinity to human recombinant caspase 6 assessed as protein labeling by SDS-PAGE based affinity blotting; details: tested as the 125I-labelled form
T3 sequence (whole entry): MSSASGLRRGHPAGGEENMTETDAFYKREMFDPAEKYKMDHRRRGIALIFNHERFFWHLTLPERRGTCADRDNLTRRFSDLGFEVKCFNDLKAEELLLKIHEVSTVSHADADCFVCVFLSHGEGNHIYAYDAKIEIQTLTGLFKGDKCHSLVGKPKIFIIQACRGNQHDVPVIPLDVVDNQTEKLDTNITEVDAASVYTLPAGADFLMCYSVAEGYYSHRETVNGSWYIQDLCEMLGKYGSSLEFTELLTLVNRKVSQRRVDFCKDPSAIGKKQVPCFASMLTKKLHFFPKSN

Caspase-8 (Homo sapiens) = Caspase-8 (Homo sapiens) (UniProt Q14790); experiment: Binding affinity to human recombinant caspase 8 assessed as protein labeling by SDS-PAGE based affinity blotting; details: tested as the 125I-labelled form
Legumain (Homo sapiens) [4] = biological target: T2, Legumain (Homo sapiens); experiment: Binding affinity to legumain in human 8.1.6 cells assessed as protein labeling at 10 uM after 30 mins immunoprecipitation; type: cell-based; details: tested as the 125I-labelled form
In short: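 8.1.6 B cell lysate at 1 mg/ml in citrate phosphate pH 5.8, 0.1% CHAPS, 5 mM DTT was labeled with probe for 30 min at 37 °C. Legumain was then immunoprecipitated with polyclonal anti-legumain antisera. Input, pellet and supernatant were probed for biotinylated proteins.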

Legumain (Homo sapiens) [5] = biological target: T2, Legumain (Homo sapiens); experiment: Binding affinity to legumain in human 8.1.6 cells assessed as protein labeling at 1 uM at acidic pH after 30 mins by SDS-PAGE based affinity blotting; details: tested as the 125I-labelled form
Caspase-3 (Homo sapiens) [6] = biological target: T4, Caspase-3 (Homo sapiens) (UniProt P42574); experiment: Binding affinity to human recombinant caspase 3 assessed as protein labeling by SDS-PAGE based affinity blotting; details: tested as the 125I-labelled form
T4 sequence (whole entry): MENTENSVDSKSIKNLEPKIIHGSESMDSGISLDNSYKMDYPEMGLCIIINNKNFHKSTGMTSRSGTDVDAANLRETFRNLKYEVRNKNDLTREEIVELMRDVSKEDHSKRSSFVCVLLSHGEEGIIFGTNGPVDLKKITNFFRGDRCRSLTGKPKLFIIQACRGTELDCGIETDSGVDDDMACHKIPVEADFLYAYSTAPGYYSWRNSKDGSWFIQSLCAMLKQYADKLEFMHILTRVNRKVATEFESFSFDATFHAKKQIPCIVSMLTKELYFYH

Legumain (Homo sapiens) [7] = biological target: T2, Legumain (Homo sapiens); experiment: Binding affinity to legumain in human 2.2.93 cells assessed as protein labeling at 10 uM after 30 mins by SDS-PAGE based affinity blotting; type: cell-based; details: tested as the 125I-labelled form; in short: as §1
Legumain (Homo sapiens) [8] = biological target: T2, Legumain (Homo sapiens); experiment: Binding affinity to legumain in human Raji cells assessed as protein labeling at 10 uM after 30 mins by SDS-PAGE based affinity blotting; type: cell-based; details: tested as the 125I-labelled form; in short: as §1
Caspase-7 (Homo sapiens) [9] = biological target: T5, Caspase-7 (Homo sapiens) (UniProt P55210); experiment: Binding affinity to human recombinant caspase 7 assessed as protein labeling by SDS-PAGE based affinity blotting; details: tested as the 125I-labelled form
T5 sequence (whole entry): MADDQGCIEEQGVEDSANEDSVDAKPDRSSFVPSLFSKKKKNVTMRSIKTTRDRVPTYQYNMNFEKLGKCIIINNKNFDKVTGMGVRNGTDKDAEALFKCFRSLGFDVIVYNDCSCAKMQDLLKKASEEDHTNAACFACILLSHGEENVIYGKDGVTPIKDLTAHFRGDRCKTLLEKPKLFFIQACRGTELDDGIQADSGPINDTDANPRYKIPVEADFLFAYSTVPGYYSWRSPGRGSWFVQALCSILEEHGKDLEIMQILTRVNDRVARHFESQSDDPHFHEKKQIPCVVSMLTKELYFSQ

Caspase-7 (Homo sapiens) [10] = biological target: T5, Caspase-7 (Homo sapiens); experiment: Binding affinity to caspase 7 in human Sh-SY-5Y cells extracts assessed as protein labeling by SDS-PAGE based affinity blotting; type: cell-free
Caspase-3 (Homo sapiens) [11] = biological target: T4, Caspase-3 (Homo sapiens); experiment: Binding affinity to caspase 3 in human Sh-SY-5Y cells extracts assessed as protein labeling by SDS-PAGE based affinity blotting; type: cell-free
Caspase-9 (Homo sapiens) [12] = biological target: T6, Caspase-9 (Homo sapiens) (UniProt P55211); experiment: Binding affinity to caspase 9 in human Sh-SY-5Y cells extracts assessed as protein labeling by SDS-PAGE based affinity blotting; type: cell-free
T6 sequence (whole entry): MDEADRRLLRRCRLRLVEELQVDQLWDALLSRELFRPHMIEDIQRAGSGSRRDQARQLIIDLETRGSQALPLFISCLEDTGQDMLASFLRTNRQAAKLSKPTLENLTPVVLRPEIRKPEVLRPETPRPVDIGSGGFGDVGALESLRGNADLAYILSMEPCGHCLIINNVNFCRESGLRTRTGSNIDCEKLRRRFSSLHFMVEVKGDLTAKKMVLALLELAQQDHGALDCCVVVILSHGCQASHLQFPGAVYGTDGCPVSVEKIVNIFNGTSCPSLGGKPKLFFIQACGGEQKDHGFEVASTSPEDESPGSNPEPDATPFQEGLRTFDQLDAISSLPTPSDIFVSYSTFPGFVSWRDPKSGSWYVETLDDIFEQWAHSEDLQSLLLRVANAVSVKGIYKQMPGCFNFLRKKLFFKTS

Caspase-9 (Homo sapiens) [13] = biological target: T6, Caspase-9 (Homo sapiens); experiment: Binding affinity to human recombinant caspase 9 assessed as protein labeling by SDS-PAGE based affinity blotting; details: tested as the 125I-labelled form

Caspase-8 (Homo sapiens), sequence (Q14790 217-374 limits assumed): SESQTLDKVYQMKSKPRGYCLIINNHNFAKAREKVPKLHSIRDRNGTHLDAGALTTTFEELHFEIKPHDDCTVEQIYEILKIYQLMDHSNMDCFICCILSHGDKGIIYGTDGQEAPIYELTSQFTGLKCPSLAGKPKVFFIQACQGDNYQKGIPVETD
Caspase-8 (Homo sapiens), sequence (Q14790 385-479 limits assumed): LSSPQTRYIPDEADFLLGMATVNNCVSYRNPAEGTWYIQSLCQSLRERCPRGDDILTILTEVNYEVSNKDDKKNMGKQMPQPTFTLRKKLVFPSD

Row | Activity (Legumain (Mus musculus)) | Activity (Legumain (Homo sapiens) [1]) | Activity (Legumain (Homo sapiens) [2]) | Activity (Legumain (Homo sapiens) [3]) | Activity (Caspase-6 (Homo sapiens)) | Activity (Caspase-8 (Homo sapiens)) | Activity (Legumain (Homo sapiens) [4]) | Activity (Legumain (Homo sapiens) [5]) | Activity (Caspase-3 (Homo sapiens) [6]) | Activity (Legumain (Homo sapiens) [7]) | Activity (Legumain (Homo sapiens) [8]) | Activity (Caspase-7 (Homo sapiens) [9]) | Activity (Caspase-7 (Homo sapiens) [10]) | Activity (Caspase-3 (Homo sapiens) [11]) | Activity (Caspase-9 (Homo sapiens) [12]) | Activity (Caspase-9 (Homo sapiens) [13]) | Compound
1 | Active | Active | Active | Active | Active | Active | Active | Active | Active | Active | Active | Active |  |  |  |  | CC(=O)N[C@@H](CCCCNC(=O)CCCCC1SC[C@H]2NC(=O)N[C@@H]12)C(=O)N[C@@H](Cc1ccc(O)c(I)c1)C(=O)NCCCCCC(=O)N[C@@H](CC(=O)O)C(=O)COC(=O)c1c(C)cccc1C (stereo not given in full)
2 |  |  |  |  |  |  |  |  |  |  |  |  | Active | Active |  |  | COC(=O)CC(NC(=O)[C@H](C)NC(=O)[C@@H](NC(=O)CCCCCNC(=O)CCCC[C@@H]1SC[C@@H]2NC(=O)N[C@@H]21)C(C)C)C(=O)CF (stereo partly drawn) ({Biotin-Ahx}-Val-Ala-[ξD](OMe)-CH2F)
3 |  |  |  |  | inactive | Active |  |  | Active |  |  | Active |  |  | Active | Active | CC(=O)N[C@@H](CCCCNC(=O)CCCCC1SC[C@H]2NC(=O)N[C@@H]12)C(=O)N[C@@H](Cc1ccc(O)c(I)c1)C(=O)NCCCCCC(=O)N[C@@H](CCC(=O)O)C(=O)N[C@H](C(=O)N[C@@H](CC(=O)O)C(=O)COC(=O)c1c(C)cccc1C)C(C)C (stereo not given in full) (Ac-K(X1)[Tyr(3-I)][Ahx]EV-{AspCH2OBz(2,6-Me2)})
